Broadly, the EC50 is the concentration at which the effect is half-maximal.

The source made the active and inactive calls. The rule behind the calls is not given here.

We go through nine compounds from ChEMBL document CHEMBL3826928, “Incorporation of Phosphonate into Benzonaphthyridine Toll-like Receptor 7 Agonists for Adsorption to Aluminum Hydroxide” (J Med Chem, 2016).

In test [1] the target is T1, Toll-like receptor 7 (Homo sapiens, UniProt Q9NYK1).
T1 sequence (Q9NYK1 whole entry): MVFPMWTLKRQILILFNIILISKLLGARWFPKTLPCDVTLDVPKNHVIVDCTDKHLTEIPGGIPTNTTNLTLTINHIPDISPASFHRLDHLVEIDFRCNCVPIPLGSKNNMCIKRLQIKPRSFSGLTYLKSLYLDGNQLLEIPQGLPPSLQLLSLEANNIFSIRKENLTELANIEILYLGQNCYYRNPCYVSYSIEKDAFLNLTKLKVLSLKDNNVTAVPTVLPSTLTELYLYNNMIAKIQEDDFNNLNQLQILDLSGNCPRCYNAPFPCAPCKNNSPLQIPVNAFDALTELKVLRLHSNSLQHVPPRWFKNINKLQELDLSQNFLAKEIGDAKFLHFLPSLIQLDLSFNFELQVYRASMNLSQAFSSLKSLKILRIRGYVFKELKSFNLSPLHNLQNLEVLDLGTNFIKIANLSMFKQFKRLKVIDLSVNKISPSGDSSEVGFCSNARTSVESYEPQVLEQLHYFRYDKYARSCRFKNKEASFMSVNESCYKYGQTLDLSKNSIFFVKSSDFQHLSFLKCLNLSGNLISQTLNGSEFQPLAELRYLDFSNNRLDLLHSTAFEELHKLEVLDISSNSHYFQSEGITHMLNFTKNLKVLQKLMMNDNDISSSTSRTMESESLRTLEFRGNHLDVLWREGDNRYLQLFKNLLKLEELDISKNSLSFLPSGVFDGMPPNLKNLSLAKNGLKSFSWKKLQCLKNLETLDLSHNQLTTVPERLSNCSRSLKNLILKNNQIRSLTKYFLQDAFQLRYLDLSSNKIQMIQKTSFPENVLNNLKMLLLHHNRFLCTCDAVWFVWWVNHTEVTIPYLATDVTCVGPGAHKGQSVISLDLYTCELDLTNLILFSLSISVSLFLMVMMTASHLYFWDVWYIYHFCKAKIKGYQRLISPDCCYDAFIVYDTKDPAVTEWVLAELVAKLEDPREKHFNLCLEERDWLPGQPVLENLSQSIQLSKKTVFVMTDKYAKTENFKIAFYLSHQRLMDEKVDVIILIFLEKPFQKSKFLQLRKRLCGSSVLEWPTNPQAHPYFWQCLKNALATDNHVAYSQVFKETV
Kind of test: Agonist activity at TLR7 in human PBMC assessed as induction of IL-6 secretion in supernatant after 18 hrs. Put shortly:
(§1)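 Isolated human PBMCs washed in PBS, resuspended in RPMI1640 with 10% heat-inactivated FBS, pyruvate, HEPES, at 1 × 10⁶ cells/mL. Compounds as in-situ sodium salts from 10 mM aqueous stocks, 3-fold 10-point dilutions from 30 μM.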

Test [2] addresses T1, Toll-like receptor 7. Kind of test: Agonist activity at human TLR7 expressed in HEK293 cells incubated for 6 hrs by luciferase reporter gene assay. The format is cell-based. Put shortly: (§2)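 HEK293 stably carrying NF-κB-firefly luciferase reporter plus human TLR7 (best resiquimod-responding clone), maintained under puromycin/blasticidin. 25 000 cells per well in DMEM with 3% FCS.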
In general terms: A reporter such as luciferase makes a cellular process visible.

Test [3] addresses T2, Toll-like receptor 7 (Mus musculus) (UniProt P58681).
T2 sequence (whole entry): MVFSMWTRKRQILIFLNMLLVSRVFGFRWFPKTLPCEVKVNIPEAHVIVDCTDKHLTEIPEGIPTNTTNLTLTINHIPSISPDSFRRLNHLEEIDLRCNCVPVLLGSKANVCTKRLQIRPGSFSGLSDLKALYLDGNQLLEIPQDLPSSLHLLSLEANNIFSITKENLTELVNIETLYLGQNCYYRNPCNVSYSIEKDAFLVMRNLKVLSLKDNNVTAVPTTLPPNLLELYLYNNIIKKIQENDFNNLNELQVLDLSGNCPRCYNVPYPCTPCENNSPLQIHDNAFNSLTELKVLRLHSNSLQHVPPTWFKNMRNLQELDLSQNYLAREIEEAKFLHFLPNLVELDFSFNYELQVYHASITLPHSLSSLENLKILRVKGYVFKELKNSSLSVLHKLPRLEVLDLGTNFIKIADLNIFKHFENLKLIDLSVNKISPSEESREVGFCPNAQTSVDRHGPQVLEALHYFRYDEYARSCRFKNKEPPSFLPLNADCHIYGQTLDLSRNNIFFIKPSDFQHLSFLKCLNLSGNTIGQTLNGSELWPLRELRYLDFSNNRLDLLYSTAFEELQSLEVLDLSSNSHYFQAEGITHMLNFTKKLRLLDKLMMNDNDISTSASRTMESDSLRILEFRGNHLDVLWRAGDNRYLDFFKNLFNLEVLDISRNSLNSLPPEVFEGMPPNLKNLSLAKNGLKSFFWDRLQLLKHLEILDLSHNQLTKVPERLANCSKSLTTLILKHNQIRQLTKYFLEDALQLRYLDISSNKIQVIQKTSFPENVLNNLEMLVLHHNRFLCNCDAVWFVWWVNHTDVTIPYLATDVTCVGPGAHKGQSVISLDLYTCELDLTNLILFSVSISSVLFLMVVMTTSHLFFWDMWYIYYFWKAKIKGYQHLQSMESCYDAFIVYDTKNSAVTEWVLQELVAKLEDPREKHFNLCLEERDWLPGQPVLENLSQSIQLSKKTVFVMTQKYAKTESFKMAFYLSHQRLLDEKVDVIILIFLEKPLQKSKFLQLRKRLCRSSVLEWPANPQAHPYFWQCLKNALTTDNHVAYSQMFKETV
Kind of test: Agonist activity at TLR7 in Balb/c mouse splenocytes assessed as induction of IL-6 secretion in supernatant after 18 hrs relative to resiquimod. The format is cell-based. Put shortly: (§3)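 Spleens from female BALB/c mice (6−10 weeks), single-cell suspension, RBC lysis; 5 × 10⁵ splenocytes per well in RPMI 1640 with 10% FCS, 2-ME. Compounds as sodium salts (1 equiv NaOH) from 10 mM water stocks, 3-fold 10-point dilutions from 30 μM.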

Test [4] addresses T3, Toll-like receptor 8 (Homo sapiens) (UniProt Q9NR97).
T3 sequence (whole entry): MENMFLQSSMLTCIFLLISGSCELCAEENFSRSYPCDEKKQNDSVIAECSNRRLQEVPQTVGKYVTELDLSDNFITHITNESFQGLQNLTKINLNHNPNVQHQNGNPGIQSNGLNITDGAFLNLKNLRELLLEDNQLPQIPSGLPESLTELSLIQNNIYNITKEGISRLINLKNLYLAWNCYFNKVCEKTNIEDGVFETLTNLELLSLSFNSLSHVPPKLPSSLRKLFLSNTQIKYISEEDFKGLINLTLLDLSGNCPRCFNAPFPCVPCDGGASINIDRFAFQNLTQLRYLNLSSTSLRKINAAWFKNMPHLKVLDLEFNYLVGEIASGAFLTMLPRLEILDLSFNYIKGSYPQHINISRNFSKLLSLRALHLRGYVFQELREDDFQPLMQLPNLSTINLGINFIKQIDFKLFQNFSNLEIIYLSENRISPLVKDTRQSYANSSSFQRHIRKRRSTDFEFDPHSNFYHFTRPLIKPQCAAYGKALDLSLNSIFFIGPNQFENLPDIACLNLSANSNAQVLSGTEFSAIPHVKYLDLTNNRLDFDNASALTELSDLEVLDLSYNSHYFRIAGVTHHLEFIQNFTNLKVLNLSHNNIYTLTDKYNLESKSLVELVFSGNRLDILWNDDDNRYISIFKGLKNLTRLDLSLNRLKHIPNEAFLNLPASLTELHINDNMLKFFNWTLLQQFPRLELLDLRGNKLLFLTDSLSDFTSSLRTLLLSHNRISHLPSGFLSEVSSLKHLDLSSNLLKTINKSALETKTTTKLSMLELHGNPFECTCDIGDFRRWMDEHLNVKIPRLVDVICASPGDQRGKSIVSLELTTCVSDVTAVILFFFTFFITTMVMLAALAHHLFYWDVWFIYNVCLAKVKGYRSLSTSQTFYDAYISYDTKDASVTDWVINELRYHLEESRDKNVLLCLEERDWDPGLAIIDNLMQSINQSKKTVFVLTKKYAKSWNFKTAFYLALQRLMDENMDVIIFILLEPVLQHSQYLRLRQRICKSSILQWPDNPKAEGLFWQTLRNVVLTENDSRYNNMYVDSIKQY
Kind of test: Agonist activity at human TLR8 expressed in HEK293 cells up to 30 uM incubated for 6 hrs by luciferase reporter gene assay relative to resiquimod. The format is cell-based.

Test [5] deals with T4, Toll-like receptor 7 (Mus musculus, UniProt P58681).
T4 sequence (P58681 whole entry): T2 sequence (whole entry)
Kind of test: Agonist activity at TLR7 in Balb/c mouse splenocytes assessed as induction of IL-6 secretion in supernatant after 18 hrs. The format is cell-based. The method, boiled down: as §3

The target of test [6] is T5, Toll-like receptor 7 (Homo sapiens) (UniProt Q9NYK1).
T5 sequence (whole entry): T1 sequence (Q9NYK1 whole entry)
Kind of test: Agonist activity at human TLR7 expressed in HEK293 cells incubated for 6 hrs by luciferase reporter gene assay relative to resiquimod. The format is cell-based. Put shortly: as §2

Test [7] concerns the target T5, Toll-like receptor 7 (Homo sapiens). Kind of test: Agonist activity at TLR7 in human PBMC assessed as induction of IL-6 secretion in supernatant after 18 hrs relative to resiquimod. The format is cell-based. Put shortly:
as §1

Test [8] concerns the target T2, Toll-like receptor 7 (Mus musculus). Kind of test: Agonist activity at TLR7 in Balb/c mouse splenocytes assessed as IL-6 level in supernatant after 18 hrs. The format is cell-based. Put shortly: as §3
The target in test [9] is T5, Toll-like receptor 7 (Homo sapiens). Kind of test: Agonist activity at TLR7 in human PBMC assessed as IL-6 level in supernatant after 18 hrs. The method, boiled down: as §1

For the compound `COc1ccc(CCc2cnc3c(N)nc4cc(/C=C/P(=O)(O)O)ccc4c3c2)c(C)c1`, the EC50 on Toll-like receptor 7 [1] (read-out: EC50) amounted to 1.7 µM; on Toll-like receptor 7 [2], 0.15 µM; on Toll-like receptor 7 [5] it was 2.5 µM. Moreover, the %max in test [3] was 81%. The same compound had an Activity in [4] of less than 5%.

Take `COc1ccc(CCc2cnc3c(N)nc4cc(/C=C(\F)P(=O)(O)O)ccc4c3c2)c(C)c1`: the EC50 at Toll-like receptor 7 [1] (read-out: EC50) turned out to be 3.4 µM; at Toll-like receptor 7 [5], 0.57 µM. Further, the %max in test [3] was 220%. The Activity in test [4] is less than 5%.

With `Cc1ccc2c(c1)nc(N)c1ncc(CCc3ccc(OCCCC(F)(F)P(=O)(O)O)cc3C)cc12`, the EC50 at Toll-like receptor 7 [1] (read-out: EC50) amounted to 1.6 µM; on Toll-like receptor 7 [5] it was 3.2 µM. Further, the %max in [3] is 47%. The same compound gave an Activity in test [4] of less than 5%.

For `COc1ccc(CCc2cnc3c(N)nc4cc(C(=O)P(=O)(O)O)ccc4c3c2)c(C)c1`, the values for the EC50 result at Toll-like receptor 7 [1], on Toll-like receptor 7 [2] and at Toll-like receptor 7 [5] were “Not Active”, 5.6 µM and 14 µM, respectively. Further, the values for the %max in [6] and in [3] were 112% and 117%, respectively. The compound further registered an Activity in test [4] of less than 5%. Moreover, in test [7], the “%max” value is “inactive”.

As for `COc1ccc(CCc2cnc3c(N)nc4cc(CCP(=O)(O)O)ccc4c3c2)c(C)c1`, the EC50 on Toll-like receptor 7 [1] (read-out: EC50) is 0.4 µM; on Toll-like receptor 7 [5], 0.13 µM. Further, in test [3], the %max came out at 124%. The compound further returned an Activity in test [4] of less than 5%.

As to `CCOCc1nc2c(N)nc3ccccc3c2n1CC(C)(C)O`, the figures for the Activity in test [8] and in test [9] were 600 pg/mL and 12500 pg/mL, respectively.

For the compound `Cc1cc(OCCCP(=O)(O)O)ccc1CCc1cnc2c(N)nc3cc(CCC(=O)O)ccc3c2c1`, the EC50 came out at 0.29 µM on Toll-like receptor 7 [1] (read-out: EC50) and 0.31 µM on Toll-like receptor 7 [5]. Also, in test [3], the %max stood at 100%. The Activity in test [4] was less than 5%.

As for `COc1ccc(CCc2cnc3c(N)nc4cc(C(=O)C(F)(F)P(=O)(O)O)ccc4c3c2)c(C)c1`, the values for the half-maximal effective concentration (EC50) on Toll-like receptor 7 [1] (read-out: EC50) and at Toll-like receptor 7 [5] were 7.8 µM and 3.4 µM, respectively. Also, the %max in [3] stood at 100%. In addition, the Activity in [4] is less than 5%.

For the compound `Cc1ccc2c(c1)nc(N)c1ncc(CCc3ccc(OCCOCCOCCP(=O)(O)O)cc3C)cc12`, the EC50 amounted to 8.2 µM at Toll-like receptor 7 [1] (read-out: EC50), 3.1 µM on Toll-like receptor 7 [2] and 3.6 µM on Toll-like receptor 7 [5]. For the same compound, the %max in test [6] came out at 94%; in test [3], 83%; in test [7], 55%. This compound also registered an Activity in test [4] of less than 5%.
